The results in this text go back to ChEMBL document CHEMBL1128459, “Characterization of potent and selective antagonists at postsynaptic 5-HT1A receptors in a series of N4-substituted arylpiperazines” (J Med Chem, 1995).

The target of one assay is D(2) dopamine receptor (Rattus norvegicus, UniProt P61169). Kind of assay: In vitro binding affinity towards Dopamine receptor D2 in rat striatum was determined using [3H]-spiperone as radioligand. Type of assay: tissue-based. The method in brief:
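Rat striatal membranes (1/300 wt/vol), no preincubation, in 50 mM Tris pH 7.4 with CaCl2, ascorbic acid, 5 mM KCl, 1 mM MgCl2 and 120 mM NaCl. Ligand 0.2 nM [3H]spiperone, with 100 nM ketanserin masking 5-HT2A sites; raclopride defined nonspecific binding. Incubation 30 min at 37 °C, then filtration. pKi derived from regression-based IC50.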

For assay [1], the species on record is Rattus norvegicus. Kind of assay: Maximum agonist effect (% effect) expressed relative to 8-hydroxy-DPAT (100%). It is filed as functional. The method in brief:
(§1)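 In the rat rectal-temperature model (sc dosing, 8-OH-DPAT 0.16 mg/kg sc for antagonism), the maximal percentage of induced hypothermia (agonist) and of block of 8-OH-DPAT hypothermia (antagonist) was recorded. Each value is given with the dose at which it was reached.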

Assay [2] has as its target 5-hydroxytryptamine receptor 1B (Rattus norvegicus, UniProt P28564). Kind of assay: Binding affinity at 5-hydroxytryptamine 1B receptor. Summed up:
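Rat frontal cortex membranes (1/40 wt/vol) were homogenized in 50 mM Tris pH 7.7 with pargyline, 4 mM CaCl2 and 0.1% ascorbic acid, then preincubated for 30 min at 37 °C. Labelled with 2.0 nM [3H]-5-HT, with 100 nM 8-OH-DPAT and 100 nM mesulergine masking 5-HT1A/5-HT2A sites; 5-CT defined nonspecific binding.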

The species entered for assay [3] is Rattus norvegicus. Kind of assay: Maximum antagonist effect (% effect) expressed relative to 8-hydroxy-DPAT (100%). Type of assay: functional. The method in brief: as §1
In assay [4] the test system is Rattus norvegicus. Kind of assay: Minimum effective agonist dose administered subcutaneously. Type of assay: functional. Particulars: sc, read-out: MED. The method in brief:
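Male Wistar rats (200-220 g) were given the test drug alone sc in water (1.0 mL/kg), with vehicle reinjected at 30 min. Rectal temperature change from basal was measured 60 min after the first injection. MED for hypothermia was set against vehicle by ANOVA with Dunnett's test, P < 0.05.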

The test system of assay [5] is Rattus norvegicus. Kind of assay: Minimum effective antagonist dose administered subcutaneously. Type of assay: functional. Particulars: sc, read-out: MED. The method in brief: (§2)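 Male Wistar rats (200-220 g) had rectal temperature taken, then received the test drug sc in distilled water (1.0 mL/kg). After 30 min they got 8-OH-DPAT 0.16 mg/kg sc, and temperature was remeasured 30 min later. Change from basal was scored.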

In assay [6] the test system is Rattus norvegicus. Kind of assay: Compound after subcutaneous administration was evaluated for antagonist activity against hypothermia induced by 8-hydroxy -DPAT in rat. Type of assay: functional. The settings on record: sc, read-out: ID50 (the source's name). The method in brief:
as §2

The target in assay [7] is D(2) dopamine receptor (Rattus norvegicus) (UniProt P61169).
The nature of assay [8]: Ratio of MED (agonist) to that of MED (antagonist) values. It is filed as functional. Summed up:
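The MED for inducing hypothermia alone was divided by the MED for blocking 8-OH-DPAT (0.16 mg/kg sc) hypothermia. Both MEDs came from sc dosing in male Wistar rats and were tested against vehicle by ANOVA with Dunnett's test, P < 0.05.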

Assay [9] has as its target T1, 5-hydroxytryptamine receptor 1A (Rattus norvegicus, UniProt P19327).
T1 sequence (P19327 whole entry): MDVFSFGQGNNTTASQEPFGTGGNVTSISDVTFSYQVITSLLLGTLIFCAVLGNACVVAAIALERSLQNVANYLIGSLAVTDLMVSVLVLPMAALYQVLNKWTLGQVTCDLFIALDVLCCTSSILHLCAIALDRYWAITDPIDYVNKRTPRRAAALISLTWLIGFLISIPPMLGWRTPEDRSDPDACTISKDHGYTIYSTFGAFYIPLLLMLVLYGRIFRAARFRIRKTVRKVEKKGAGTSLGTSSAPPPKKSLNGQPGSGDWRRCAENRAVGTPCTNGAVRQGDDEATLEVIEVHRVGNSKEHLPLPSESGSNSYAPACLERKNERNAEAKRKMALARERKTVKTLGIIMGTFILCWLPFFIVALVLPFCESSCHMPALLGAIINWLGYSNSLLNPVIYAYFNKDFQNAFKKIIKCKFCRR
Kind of assay: Binding affinity at 5-hydroxytryptamine 1A receptor. The method in brief:
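Rat hippocampal membranes (1/100 wt/vol) in 50 mM Tris pH 7.7 with 4 mM CaCl2, 0.1% ascorbic acid and pargyline. Membranes were spun at 25000g, preincubated 30 min at 37 °C and respun, then incubated with 0.4 nM [3H]-8-OH-DPAT for 30 min at 25 °C. 5-HT defined nonspecific binding, and samples were filtered on PEI-soaked GF/B. IC50 came from regression; pKi = −log[IC50/(1+[L]/Kd)].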

5-hydroxytryptamine receptor 1B, sequence (P28564 whole entry): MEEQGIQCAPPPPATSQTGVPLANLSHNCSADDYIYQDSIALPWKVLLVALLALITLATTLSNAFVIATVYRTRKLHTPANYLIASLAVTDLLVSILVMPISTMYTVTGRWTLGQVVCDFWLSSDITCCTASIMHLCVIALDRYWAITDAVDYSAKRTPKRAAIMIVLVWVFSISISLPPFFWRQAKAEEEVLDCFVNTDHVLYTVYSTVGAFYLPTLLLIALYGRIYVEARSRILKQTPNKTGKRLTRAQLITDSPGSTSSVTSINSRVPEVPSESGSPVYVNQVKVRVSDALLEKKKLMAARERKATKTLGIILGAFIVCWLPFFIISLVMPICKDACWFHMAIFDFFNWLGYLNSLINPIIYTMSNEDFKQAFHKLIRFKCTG
D(2) dopamine receptor (Rattus norvegicus), sequence (P61169 whole entry): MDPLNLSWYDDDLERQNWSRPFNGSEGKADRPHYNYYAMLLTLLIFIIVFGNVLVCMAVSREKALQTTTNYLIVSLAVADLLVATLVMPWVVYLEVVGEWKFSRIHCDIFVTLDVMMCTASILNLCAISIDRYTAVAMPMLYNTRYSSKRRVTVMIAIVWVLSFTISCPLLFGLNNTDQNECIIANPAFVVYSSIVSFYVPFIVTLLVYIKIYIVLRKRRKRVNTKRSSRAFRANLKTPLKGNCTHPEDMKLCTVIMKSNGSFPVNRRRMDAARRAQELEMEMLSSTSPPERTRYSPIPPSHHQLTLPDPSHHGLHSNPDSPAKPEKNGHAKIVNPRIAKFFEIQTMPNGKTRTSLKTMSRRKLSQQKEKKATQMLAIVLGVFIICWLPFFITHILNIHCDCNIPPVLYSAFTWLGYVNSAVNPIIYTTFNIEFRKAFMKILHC
D(2) dopamine receptor, sequence (P61169 whole entry): as above

With `COc1ccccc1N1CCN(CCN2C(=O)CC3(CCCC3)CC2=O)CC1` [BMY-7378], the Ki was 17.4 nM at D(2) dopamine receptor and more than 10000 nM in assay [2]. Moreover, the figures for the Max effect in the assay listed under Rattus norvegicus [1] and in the assay filed under Rattus norvegicus [3] were 53% and 64%, respectively. For the same compound, the minimal effective dose in the assay on Rattus norvegicus [4] is 2.5 mg/kg; in the assay on Rattus norvegicus [5], 1.25 mg/kg. Besides, the ED50 in the assay on Rattus norvegicus [6] was determined as 1.6 mg/kg. Besides, the ID50 in [7] turned out to be 0.65 mg/kg.
In the case of `C1=C(CCN2CCN(c3cccc4c3OCCO4)CC2)c2ccccc2C1`, in assay [8], the Ratio was more than 4. The values for the Max effect in the assay listed under Rattus norvegicus [1] and in the assay listed under Rattus norvegicus [3] were 21% and 94%, respectively. Moreover, the Ki in [2] is 251 nM; in assay [9], 0.794 nM. Also, the figures for the minimal effective dose with Rattus norvegicus [4] and in the assay on Rattus norvegicus [5] were more than 2.5 mg/kg and 0.63 mg/kg, respectively. For the same compound, the ED50 with Rattus norvegicus [6] amounted to 0.45 mg/kg. Further, in [7], the ID50 was more than 40 mg/kg.
`c1ccc2c(c1)CC(CN1CCN(c3cccc4c3OCCO4)CC1)C2`: the Ratio in assay [8] was more than 15.8. Moreover, the figures for the Max effect in the assay filed under Rattus norvegicus [1] and in the assay listed under Rattus norvegicus [3] were 0% and 87%, respectively. Besides, the Ki in assay [2] is 490 nM; in assay [9], 2.82 nM. In addition, the minimal effective dose was more than 10 mg/kg in the assay with Rattus norvegicus [4] and 0.63 mg/kg with Rattus norvegicus [5]. Moreover, in the assay on Rattus norvegicus [6], the ED50 came to 0.55 mg/kg. In addition, the ID50 in [7] was more than 40 mg/kg.
Consider `c1ccc2c(c1)CC2CCCN1CCN(c2cccc3c2OCCO3)CC1` (centres undefined), for which the Ratio in assay [8] came to 62.5. For the same compound, the Max effect worked out at 100% in the assay filed under Rattus norvegicus [1] and 75% in the assay listed under Rattus norvegicus [3]. In addition, the Ki in [2] was 646 nM; in assay [9] it was 0.447 nM. Moreover, the minimal effective dose with Rattus norvegicus [4] turned out to be 10 mg/kg; in the assay on Rattus norvegicus [5] it was 0.16 mg/kg. Also, the ED50 in the assay with Rattus norvegicus [6] turned out to be 0.18 mg/kg. In addition, the ID50 in assay [7] is 1.7 mg/kg.
As for `Fc1cccc2c1CC2CN1CCN(c2cccc3c2OCCO3)CC1` (centres undefined), in assay [8], the Ratio is more than 15.8. In addition, the Max effect turned out to be 19% in the assay filed under Rattus norvegicus [1] and 61% in the assay filed under Rattus norvegicus [3]. Besides, the Ki in [2] is 316 nM; in assay [9], 1.78 nM. The minimal effective dose in the assay on Rattus norvegicus [4] is more than 10 mg/kg; in the assay with Rattus norvegicus [5] it was 0.63 mg/kg. In addition, in the assay on Rattus norvegicus [6], the ED50 was 2.51 mg/kg. Further, the ID50 in [7] was more than 40 mg/kg.
